Positions of bridges follow the written chain, without caps; N, C: chain ends. Non-standard residues stand in square brackets, D forms with d. Residues, ends and D or L forms follow the SMILES beside them. Tic = O=C(O)[C@@H]1Cc2ccccc2CN1; dTic = O=C(O)[C@H]1Cc2ccccc2CN1; Pen = CC(C)(S)[C@H](N)C(=O)O
Tests used:
[1] = Ratio of selective binding affinity of mu receptor to that of somatostatin receptor
Somatostatin receptor = test: Binding affinity in competition with [125I]- CGP-23996 in somatostatin receptor binding to rat brain membrane
In short: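 Rat whole-brain membranes (adult male Sprague–Dawley) at 1.0% final tissue were incubated with 0.2 nM [125I]CGP 23,996 and analogues at 100–0.3 μM. Buffer was 50 mM Tris pH 7.4 with 2.0 mg/mL BSA, 20 μg/mL bacitracin and 5 mM MgCl2. Incubation ran 1 h at 37 °C and ended by rapid filtration through BSA-soaked GF/B filters.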

[2] = biological target: Opioid receptors; mu & delta (Rattus norvegicus) (UniProt P33533+P33535); test: Ratio of selective binding affinity of mu receptor to that of delta opioid receptor; format: protein assay
Opioid receptors; mu & delta (Rattus norvegicus), sequence (P33533 whole entry, looked up): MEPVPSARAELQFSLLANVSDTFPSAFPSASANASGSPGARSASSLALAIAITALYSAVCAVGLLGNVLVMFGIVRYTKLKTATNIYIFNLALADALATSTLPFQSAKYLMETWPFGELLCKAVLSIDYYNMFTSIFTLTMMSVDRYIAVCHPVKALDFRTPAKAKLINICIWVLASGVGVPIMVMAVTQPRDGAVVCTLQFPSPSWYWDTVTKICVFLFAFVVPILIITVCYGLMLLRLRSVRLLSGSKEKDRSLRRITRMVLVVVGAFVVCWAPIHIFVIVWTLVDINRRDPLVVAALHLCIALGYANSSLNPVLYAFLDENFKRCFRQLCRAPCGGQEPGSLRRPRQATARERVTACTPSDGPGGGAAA
Opioid receptors; mu & delta (Rattus norvegicus), sequence (P33535 whole entry, looked up): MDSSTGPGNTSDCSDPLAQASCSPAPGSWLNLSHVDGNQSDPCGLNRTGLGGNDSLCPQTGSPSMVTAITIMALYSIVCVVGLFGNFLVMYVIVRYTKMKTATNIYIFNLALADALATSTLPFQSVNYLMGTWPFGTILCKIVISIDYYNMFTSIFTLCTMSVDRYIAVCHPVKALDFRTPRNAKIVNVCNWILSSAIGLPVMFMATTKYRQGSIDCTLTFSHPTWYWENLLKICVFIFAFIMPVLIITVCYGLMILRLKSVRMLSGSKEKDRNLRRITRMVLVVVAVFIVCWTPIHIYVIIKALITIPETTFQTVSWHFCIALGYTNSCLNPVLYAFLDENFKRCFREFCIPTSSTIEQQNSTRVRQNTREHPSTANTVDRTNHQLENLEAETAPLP

Cavia porcellus [3] = species on record: Cavia porcellus; test: Negative logarithm of antagonist concentration that requires doubling of agonist concentration to induce original agonist response; details: read-out: pA2 (converted)
[4] = biological target: Delta-type opioid receptor (Rattus norvegicus, UniProt P33533); test: Binding affinity in competition with [3H]- DPDPE in Opioid receptor delta 1 binding to rat brain membrane
Delta-type opioid receptor, sequence (P33533 whole entry): as the sequence (P33533 whole entry, looked up) above
In short: (§1)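 Brains (minus cerebellum) of male Sprague–Dawley rats (200–250 g) were homogenized, preincubated 30 min at 25 °C and centrifuged twice at 43000g. Homogenate at 0.5% final was incubated with 0.5 nM [3H]CTOP (μ) or 1.0 nM [3H]DPDPE (δ) in 50 mM Tris-HCl pH 7.4 with 5 mM MgCl2, BSA 1 mg/mL and 100 μM PMSF, 120 min at 25 °C, in duplicate. Nonspecific binding was taken with 1 μM naloxone; bound label was filtered and scintillation counted; curves were fit by nonlinear least squares.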

Mu-type opioid receptor = Mu-type opioid receptor (Rattus norvegicus, UniProt P33535); test: Binding affinity in competition with [3H]- CTOP in Opioid receptor mu 1 binding to rat brain membrane; in short: as §1
Mu-type opioid receptor, sequence (P33535 whole entry): as the sequence (P33535 whole entry, looked up) above

[5] = biological target: Mu-type opioid receptor (Rattus norvegicus) (UniProt P33535); test: Percentage inhibition in competition with [3H]- CTOP in Opioid receptor mu 1 binding to rat brain membrane at 10000 nM
Mu-type opioid receptor (Rattus norvegicus), sequence (P33535 whole entry): as the sequence (P33535 whole entry, looked up) above

[6] = biological target: Mu-type opioid receptor (Rattus norvegicus) (UniProt P33535); test: Binding affinity of compound in competition with [3H]- CTOP in Opioid receptor mu 1 binding to rat brain membrane at 10000 nM
Cavia porcellus [7] = species on record: Cavia porcellus; test: Intrinsic agonist activity in guinea Pig Ileum (GPI) was determined; format: functional; details: filed as agonist
In short: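 Longitudinal muscle–myenteric plexus strips of ileum from male Hartley guinea pigs (200–500 g) sat in Krebs–bicarbonate at 37 °C under 95% O2/5% CO2 at 1 g tension. Strips were field-stimulated at 0.1 Hz with 0.4-ms supramaximal pulses, and isometric twitches were recorded. Agonist action was taken as twitch inhibition. pA2 came from PL017 (μ agonist) dose–response curves without and with several antagonist concentrations.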

Structure (SMILES): C[C@@H](O)[C@H](NC(=O)[C@H]1NC(=O)[C@H]([C@@H](C)O)NC(=O)[C@H](CCCNC(=N)N)NC(=O)[C@@H](Cc2c[nH]c3ccccc23)NC(=O)[C@H](Cc2ccc(O)cc2)NC(=O)[C@@H](NC(=O)[C@H](N)Cc2ccccc2)CSSC1(C)C)C(N)=O
- Ratio [1]: 4020
- IC50 (Somatostatin receptor): 8452 nM
- Ratio [2]: 2530
- Kb (Cavia porcellus [3]): 75.9 nM

Structure (SMILES): C[C@@H](O)[C@H](NC(=O)[C@H]1NC(=O)[C@H]([C@@H](C)O)NC(=O)[C@H](CCCN)NC(=O)[C@@H](Cc2c[nH]c3ccccc23)NC(=O)[C@H](Cc2ccc(O)cc2)NC(=O)[C@@H](NC(=O)[C@H]2Cc3ccccc3CN2)CSSC1(C)C)C(N)=O
- IC50 [4]: 16000 nM
- Kb (Cavia porcellus [3]): 41.7 nM
- IC50 (Mu-type opioid receptor): 1.4 nM

Structure (SMILES): C[C@@H](O)[C@H](NC(=O)[C@H]1NC(=O)[C@H](CC(N)=O)NC(=O)[C@H](Cc2ccccc2)NC(=O)[C@@H](NC(=O)[C@@H](N)Cc2ccc(O)cc2)CSSC1(C)C)C(N)=O
- Ratio [1]: > 1.3
- IC50 (Somatostatin receptor): >= 10000 nM
- Ratio [2]: > 1.3

Structure (SMILES): CC(C)[C@H](NC(=O)[C@H]1NC(=O)[C@H]([C@@H](C)O)NC(=O)[C@H](CCCCN)NC(=O)[C@@H](Cc2c[nH]c3ccccc23)NC(=O)[C@H](Cc2ccc(O)cc2)NC(=O)[C@@H](NC(=O)[C@H]2Cc3ccccc3CN2)CSSC1(C)C)C(N)=O
- IC50 [4]: 2120 nM
- Kb (Cavia porcellus [3]): 257 nM
- IC50 (Mu-type opioid receptor): 46 nM

Structure (SMILES): CC(C)[C@H](NC(=O)[C@H]1NC(=O)[C@H]([C@@H](C)O)NC(=O)[C@H](CCCCN)NC(=O)[C@H](Cc2c[nH]c3ccccc23)NC(=O)[C@H](Cc2ccc(O)cc2)NC(=O)[C@@H](NC(=O)[C@H]2Cc3ccccc3CN2)CSSC1(C)C)C(N)=O
- Ratio [1]: 43
- IC50 (Somatostatin receptor): 1992 nM
- Ratio [2]: 46

Structure (SMILES): C[C@@H](O)[C@H](NC(=O)[C@H]1NC(=O)[C@H]([C@@H](C)O)NC(=O)[C@H](CCCCN)NC(=O)[C@@H](Cc2c[nH]c3ccccc23)NC(=O)[C@H](Cc2ccc(O)cc2)NC(=O)[C@@H](NC(=O)[C@H](N)Cc2ccccc2)CSSC1(C)C)C(N)=O
- IC50 [4]: 1150 nM
- Kb (Cavia porcellus [3]): 79.4 nM

Structure (SMILES): C[C@@H](O)[C@H](NC(=O)[C@H]1NC(=O)[C@H]([C@@H](C)O)NC(=O)[C@H](CCCCN)NC(=O)[C@H](Cc2c[nH]c3ccccc23)NC(=O)[C@H](Cc2ccc(O)cc2)NC(=O)[C@@H](NC(=O)[C@@H](N)Cc2ccccc2)CSSC1(C)C)C(N)=O
- Ratio [1]: 395
- IC50 (Somatostatin receptor): 1462 nM
- Ratio [2]: 312

Structure (SMILES): C[C@@H](O)[C@H](NC(=O)[C@H]1NC(=O)[C@H](CC(N)=O)NC(=O)[C@H](Cc2ccc(O)cc2)NC(=O)[C@@H](NC(=O)[C@@H](N)Cc2ccccc2)CSSC1(C)C)C(N)=O
- inhibition [5]: 17%
- IC50 (Somatostatin receptor): > 100000 nM

Structure (SMILES): C[C@@H](O)[C@H](NC(=O)[C@H]1NC(=O)[C@H]([C@@H](C)O)NC(=O)[C@H](CCCN=C(N)N)NC(=O)[C@H](Cc2c[nH]c3ccccc23)NC(=O)[C@H](Cc2ccc(O)cc2)NC(=O)[C@@H](NC(=O)[C@@H]2Cc3ccccc3CN2)CSSC1(C)C)C(N)=O (H-[Tic]CYWRT[Pen]T-NH2; disulfide 2-7)
- Ratio [1]: 28600
- IC50 (Somatostatin receptor): 34336 nM
- Ratio [2]: 1060

Structure (SMILES): C[C@@H](O)[C@H](NC(=O)[C@H]1NC(=O)[C@H]([C@@H](C)O)NC(=O)[C@H](CCCN=C(N)N)NC(=O)[C@@H](Cc2c[nH]c3ccccc23)NC(=O)[C@H](Cc2ccc(O)cc2)NC(=O)[C@@H](NC(=O)[C@H]2Cc3ccccc3CN2)CSSC1(C)C)C(N)=O (H-[dTic]CY[dW]RT[Pen]T-NH2; disulfide 2-7)
- IC50 [4]: 1270 nM
- Kb (Cavia porcellus [3]): 2.04 nM
- IC50 (Mu-type opioid receptor): 1.2 nM

Structure (SMILES): C[C@@H](O)[C@H](NC(=O)[C@H]1NC(=O)[C@H]([C@@H](C)O)NC(=O)[C@H](CCCCN)NC(=O)C(Cc2c[nH]c3ccccc23)NC(=O)[C@@H](Cc2ccc(O)cc2)NC(=O)[C@@H](NC(=O)[C@H]2Cc3ccccc3CN2)CSSC1(C)C)C(N)=O (stereo in doubt)
- IC50 [4]: 9320 nM
- Kb (Cavia porcellus [3]): 7.94 nM
- IC50 (Mu-type opioid receptor): 1.2 nM

Structure (SMILES): C[C@@H](O)[C@@H]1NC(=O)[C@H](CCCCN)NC(=O)C(Cc2c[nH]c3ccccc23)NC(=O)[C@H](Cc2ccc(O)cc2)NC(=O)[C@@H](NC(=O)[C@H](N)Cc2ccccc2)CSSC(C)(C)[C@@H](C(=O)N[C@@H](CO)C(N)=O)NC1=O (stereo in doubt)
- IC50 [4]: > 10000 nM
- Kb (Cavia porcellus [3]): 575 nM
- IC50 (Mu-type opioid receptor): 20 nM

Structure (SMILES): C[C@@H](O)[C@@H]1NC(=O)[C@H](CCCCN)NC(=O)C(Cc2c[nH]c3ccccc23)NC(=O)[C@H](Cc2ccc(O)cc2)NC(=O)[C@@H](NC(=O)[C@H](N)Cc2ccccc2)CSSC(C)(C)[C@@H](C(=O)N[C@@H](CC(=O)O)C(N)=O)NC1=O (stereo in doubt)
- Ratio [1]: 2.4
- Ratio [2]: > 2.9

Structure (SMILES): C[C@@H](O)[C@H](NC(=O)[C@@H]1NC(=O)[C@H](CCCCN)NC(=O)C(Cc2c[nH]c3ccccc23)NC(=O)[C@H](Cc2ccc(O)cc2)NC(=O)[C@@H](NC(=O)[C@@H](N)Cc2ccccc2)CSSC1(C)C)C(N)=O (stereo in doubt)
- inhibition [6]: 18%

Structure (SMILES): C[C@@H](O)[C@H](NC(=O)[C@H]1NC(=O)[C@H]([C@@H](C)O)NC(=O)[C@H](CCCCN)NC(=O)C(Cc2c[nH]c3ccccc23)NC(=O)[C@H](Cc2ccc(O)cc2)NC(=O)[C@@H](NC(=O)C(N)Cc2c[nH]c3ccccc23)CSSC1(C)C)C(N)=O (stereo in doubt)
- Ratio [1]: 254
- Activity (Cavia porcellus [7]): Agonist
- Ratio [2]: > 1590
